From paper PMC6607395 (Molecular Pharmaceutics, 2019)

What was measured:
rhPSMA = rhPSMA (Homo sapiens, UniProt Q04609); experiment: PSMA enzyme inhibition assay; type: biochemical
DU145 (PSMA−) tumors = experiment: In vivo imaging and biodistribution, DU145 xenograft; parameters: species or system mouse; settings: DU145 model, 17 nmol/kg tail vein, 1–72 h
[1] = Pharmacokinetic profile in rats; settings: rat; for presence in plasma over time: single IV 0.1 μmol/kg
LNCaP (PSMA+) tumors = experiment: In vivo imaging and biodistribution, LNCaP xenograft; parameters: species or system mouse; settings: for ex vivo tissue biodistribution: 72 h postinjection, 17 nmol/kg; for whole body fluorescence signal over time: LNCaP model, 17 nmol/kg tail vein, 1–72 h
Procedure, shortened: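 Male athymic nu/nu mice (5 weeks old) carried subcutaneous LNCaP (5 × 10^6 cells) or DU145 (1 × 10^6 cells) flank tumours in 1:1 HBSS/Matrigel, grown to 100–150 mm3. Each received one tail-vein injection of 17 nmol/kg in 1% DMSO/99% saline (n = 3). Whole-body imaging ran at 1, 4, 24, 48 and 72 h (ex 685, em 800 nm). At 72 h, tumours, liver, kidney, heart and blood were excised, rinsed, weighed and imaged ex vivo, and mean AFU/mg was calculated.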

TTR in human serum = TTR in human serum (Homo sapiens, UniProt P02766); experiment: Fluorescent probe exclusion; type: binding; settings: for TTR occupancy: 10 μM ligand, human serum (TTR ∼5 μM), after 3 h relative to probe alone
human TTR = human TTR (Homo sapiens, UniProt P02766); experiment: Fluorescence polarization; type: binding
[2] = target: Cathepsin B from human liver (Homo sapiens, UniProt P07858); experiment: MMAE release following cathepsin B cleavage; type: in vitro ADME; settings: 20 μM compound, cathepsin B 100 nM, pH 5.5, 37 °C, within 15 min
Procedure, shortened: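 Human liver cathepsin B was activated for 15 min at ambient temperature in 25 mM sodium acetate, 1 mM EDTA and 9.2 mM DTT, pH 5.5. It was then used at 100 nM with 20 μM substrate in 25 mM sodium acetate/1 mM EDTA, pH 5.5, at 37 °C. Aliquots taken at 0, 15, 30 min, 1 h and 2 h were quenched in acidified acetonitrile–water, chilled and centrifuged. Free MMAE was quantified by HPLC-UV at 210 nm, and its identity was confirmed by LC–MS/MS.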

Sequence of rhPSMA (Q04609 whole entry): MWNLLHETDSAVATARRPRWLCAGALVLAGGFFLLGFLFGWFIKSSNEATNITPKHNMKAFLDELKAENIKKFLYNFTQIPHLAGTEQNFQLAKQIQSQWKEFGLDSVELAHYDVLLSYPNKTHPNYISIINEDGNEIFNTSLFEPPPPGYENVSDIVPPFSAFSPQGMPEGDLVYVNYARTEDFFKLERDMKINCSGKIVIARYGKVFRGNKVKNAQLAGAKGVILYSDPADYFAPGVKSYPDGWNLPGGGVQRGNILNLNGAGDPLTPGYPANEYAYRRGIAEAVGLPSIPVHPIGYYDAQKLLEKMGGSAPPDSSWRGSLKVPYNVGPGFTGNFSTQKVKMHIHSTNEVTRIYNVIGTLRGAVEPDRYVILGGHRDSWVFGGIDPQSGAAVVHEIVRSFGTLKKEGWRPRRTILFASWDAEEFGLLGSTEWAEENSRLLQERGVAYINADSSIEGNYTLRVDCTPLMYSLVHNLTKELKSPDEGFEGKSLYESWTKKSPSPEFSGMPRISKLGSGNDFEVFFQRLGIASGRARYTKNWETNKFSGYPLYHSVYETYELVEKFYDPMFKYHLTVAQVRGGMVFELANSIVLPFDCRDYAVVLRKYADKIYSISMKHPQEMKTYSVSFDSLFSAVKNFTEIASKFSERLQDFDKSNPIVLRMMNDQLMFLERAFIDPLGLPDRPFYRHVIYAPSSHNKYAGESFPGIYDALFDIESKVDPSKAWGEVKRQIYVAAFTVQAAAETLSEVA

Structure (SMILES) | Ki (rhPSMA; Ki on PSMA, absence of TTR) | whole body fluorescence signal over time (DU145 (PSMA−) tumors) | presence in plasma over time [1] | ex vivo tissue biodistribution (LNCaP (PSMA+) tumors) | whole body fluorescence signal over time (LNCaP (PSMA+) tumors) | TTR occupancy (TTR in human serum) | Kd (human TTR) | further results
C#CC[C@H](NC(=O)CCCCC[N+]1=C(C=CC2=CC(=CC=C3N(C)c4ccc(S(=O)(=O)O)cc4C3(C)C)CCC2)C(C)(C)c2cc(S(=O)(=O)[O-])ccc21)C(=O)NCCCCCC(=O)NCCCC[C@H](NC(=O)N[C@@H](CCC(=O)O)C(=O)O)C(=O)O [BFM1] | 0.0207 µM | significantly reduced at 4 h postinjection and reduced to the background level at 24 h | no measurable amount of BFM1 after 4 h | accumulated predominantly in PSMA expressing LNCaP tumors, with no substantial fluorescence activity in other tissues except kidneys | significantly reduced at 4 h postinjection and reduced to the background level at 24 h | – | – | –
O=C(O)c1ccc2nc(-c3cc(Cl)cc(Cl)c3)oc2c1 [tafamidis, reference compound] | – | – | – | – | – | 50.8 ± 2.0% | – | –
C#CCC(N)C(=O)NCCCCCC(=O)NCCCCC(NC(=O)NC(CCC(=O)O)C(=O)O)C(=O)O (stereo not shown) [ligand 22] | 0.0095 µM | – | – | – | – | – | – | –
Cc1n[nH]c(C)c1CCCOc1cc(OCCCCCCN)cc(C(=O)O)c1 [ligand 2] | – | – | – | – | – | – | 0.0489 µM | receptor occupancy at 10 µM (TTR in human serum; read-out: TTR occupancy): 80.4 ± 0.7%
Cc1n[nH]c(C)c1CCCOc1cc(OCCCCCCNCCOCCn2cc(C[C@H](NC(=O)CCCCC[N+]3=C(C=CC4=CC(=CC=C5N(C)c6ccc(S(=O)(=O)O)cc6C5(C)C)CCC4)C(C)(C)c4cc(S(=O)(=O)[O-])ccc43)C(=O)NCCCCCC(=O)NCCCC[C@H](NC(=O)N[C@@H](CCC(=O)O)C(=O)O)C(=O)O)nn2)cc(C(=O)O)c1 [TFM1] | 0.0328 µM | maintained a very high fluorescence signal at 4 h and the signal was maintained for up to 48 h postinjection | still present even after 24 h | accumulated predominantly in PSMA expressing LNCaP tumors, with no substantial fluorescence activity in other tissues except kidneys | maintained a very high fluorescence signal at 4 h and the signal was maintained for up to 48 h postinjection | 57.6 ± 1.9% | 0.374 µM | Ki (rhPSMA; Ki on PSMA in the presence of TTR, 1 μM TTR): 0.0338 µM; fold higher MRT compared to BFM1 ([1]; IV 0.1 μmol/kg): ~16 fold; fold increase in t1/2 compared to BFM1 ([1]; IV 0.1 μmol/kg): ~6.6 fold; fold enhanced uptake in LNCaP compared to BFM1 (LNCaP (PSMA+) tumors; excised tumors, 72 h): ~3 fold; fold higher fluorescent signal in LNCaP compared to DU145 tumors (LNCaP (PSMA+) tumors; excised tumors, 72 h): ~7 fold
CC[C@H](C)[C@@H]([C@@H](CC(=O)N1CCC[C@H]1[C@H](OC)[C@@H](C)C(=O)N[C@H](C)[C@@H](O)c1ccccc1)OC)N(C)C(=O)[C@@H](NC(=O)[C@H](C(C)C)N(C)C(=O)OCc1ccc(NC(=O)[C@H](CCCNC(N)=O)NC(=O)[C@@H](NC(=O)CCCCCN2C(=O)CC(SCCC(=O)N[C@@H](Cc3cn(CCOCCNCCCCCCOc4cc(OCCCc5c(C)n[nH]c5C)cc(C(=O)O)c4)nn3)C(=O)NCCCCCC(=O)NCCCC[C@H](NC(=O)N[C@@H](CCC(=O)O)C(=O)O)C(=O)O)C2=O)C(C)C)cc1)C(C)C (stereo partly shown) [TFM2] | – | – | – | – | – | – | – | MMAE release [2]: 98%
